Only some compounds are listed: those with a hit (about 3.4% of all), similar ones and a draw of the others.
ANO1 activ: mouse TMEM16A channel activation, primary screen. Q8BHY3. HEK293 TMEM16A/YFP-H148Q/I152L, iodide quench fluorescence; stronger effect = lower value. B-score at 10 µM. hit rate 0.3% among 340,000;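 active = fluorescence-ratio B-score plate-corrected deviation score at least 3 library SD below zero, with starting fluorescence score within 5 deviations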;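 note: channel opened by trigger with iodide after compound preincubation; score built on the fluorescence ratio of max minus min over baseline; more negative score means more quench and so TMEM16A activation or potentiation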
TMEM16A inh: blocks the mouse calcium-activated chloride channel TMEM16A. Q8BHY3. HEK293 TMEM16A/YFP iodide influx fluorescence, ionomycin. normalized B-score (activity score, 25-100; higher = stronger inhibition) at 10 µM. hit rate 1.2% among 310,000;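 active = ratio plate-corrected score three or more library SD toward inhibition, starting fluorescence score within five deviations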;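 note: score derived from kinetic fluorescence span divided by baseline fluorescence per well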
MC4R antag cAMP: blocks human MC4R cAMP signaling; inhibition, % at 6.5 µM; MC4R-expressing cells, MTII-stimulated cAMP, LANCE TR-FRET; AID 540295; hit rate 0.48% among 360,000; P32245;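 active = inhibition above its plate's cutoff, the mean of tested wells on that plate plus 3 SD, cut at about 29% in these data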
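Test system: U2OS cells stably expressing human melanocortin 4 receptor (MC4R); also added: Melanotan II challenge; compound: 6.5 µM single dose; timing: 30-min compound preincubation, 1-h Melanotan II challenge, 1-h detection, room temperature; signal: Eu-cAMP/anti-cAMP TR-FRET, emission 671 nm; repeats: one well per compound, no replicates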
MIN6 prolif: inducers of beta-cell replication in MIN6 cells | hit rate 0.29% among 330,000 | MIN6 cells proliferation, ATPlite luminescence, 48 h; cells starved in 0.2% serum; 100% = growth in 10% serum | proliferation, % at 10 µM;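 active = compounds whose signal lies at least 3.5 SD above the mean of all wells on their plate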
MC4R barr agon: activates human MC4R beta-arrestin recruitment. U2OS MC4R beta-arrestin complementation, luminescence; percent of melanotan II response, DMSO zero. activation, % at 8.9 µM. hit rate 0.98% among 360,000. P32245. AID 540308;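 active = activation above a per-plate cutoff, the mean activation of sample wells on that plate plus 3 SD, cut at about 8% in these data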
m5-HT2A agonist: agonists of mouse serotonin 5-HT2A receptor (HTR2A) | P35363 | CHO-K1 mHTR2A beta-arrestin complementation, luminescence; percent of 30 µM serotonin response | activation, % at 7.6 µM | hit rate 0.66% among 360,000;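 active = activation above a run cutoff, the mean activation of all tested compounds plus 3 SD, cut at about 14% in these data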
Target sequence (P35363 whole entry, looked up): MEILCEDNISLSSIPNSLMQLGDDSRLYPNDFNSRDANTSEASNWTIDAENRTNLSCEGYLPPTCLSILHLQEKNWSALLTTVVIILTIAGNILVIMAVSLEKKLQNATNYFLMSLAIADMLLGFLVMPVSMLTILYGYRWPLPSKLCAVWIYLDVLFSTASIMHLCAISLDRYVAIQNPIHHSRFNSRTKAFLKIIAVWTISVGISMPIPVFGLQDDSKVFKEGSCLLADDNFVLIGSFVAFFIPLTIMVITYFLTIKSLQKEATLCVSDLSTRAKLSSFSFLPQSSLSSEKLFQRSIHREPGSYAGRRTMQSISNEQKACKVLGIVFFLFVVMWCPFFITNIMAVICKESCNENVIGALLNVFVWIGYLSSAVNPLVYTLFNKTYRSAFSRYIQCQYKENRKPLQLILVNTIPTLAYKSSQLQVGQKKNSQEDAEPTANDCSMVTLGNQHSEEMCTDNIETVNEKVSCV
Large screens that a line does not name were inactive.

COc1ccc(-c2nc(CS(=O)CC(=O)NCCC3=CCCCC3)c(C)o2)cc1 (stereo unspecified)	m5-HT2A agonist 40
CC(=O)N(CCC(c1ccccc1)c1ccco1)Cc1cccs1 (stereo unspecified)	none
Cc1ccc2oc(-c3cccc(NC(=O)Cc4cccs4)c3)nc2c1	MC4R barr agon 13.3
OCC[C@H]1C[C@@H](O)[C@H](O)[C@]2(CCCc3ccccc3O2)O1	none
CCCSc1nnc(CSc2nc3ccccc3s2)n1-c1ccccc1	TMEM16A inh 100
N#Cc1ccc(CC(=O)c2ccccc2)[nH]c1=O	none (no result: TMEM16A inh, MIN6 prolif)
S=c1[nH]nc(Cc2cccc3ccccc23)n1-c1ccccc1	ANO1 activ -7.17
COc1ccc(C(=O)NC(=S)Nc2ccc3[nH]c(=O)[nH]c3c2)c(OC)c1	none
Cc1ccc(S(=O)(=O)N2[C@@H](c3ccccc3F)C(C(=O)O)=CC[C@H]2c2ccc(Cl)c(Cl)c2)cc1	TMEM16A inh 100
CC(C)(C)OC(=O)NCCCCCc1nnc(SCc2c(F)cccc2Cl)o1	TMEM16A inh 100
CCCCCCn1cc(C(=O)O)c(=O)c2cc(F)c(N3CCN(C)CC3)cc21	m5-HT2A agonist 16
O=C(COC(=O)c1cnccn1)N=c1sccn1Cc1ccccc1Cl	none
COc1cccc(NC(=O)CN(C)C(=O)c2cc3ccccc3cc2OC)c1	ANO1 activ -34.1 (no result: TMEM16A inh)
COc1ccc(-n2ccc(-c3nn(-c4cccc(C(F)(F)F)c4)ccc3=O)n2)cc1	ANO1 activ -43
NC(=O)C1Cc2ccccc2CN1C(=O)c1nn(Cc2ccccc2)c(=O)c2ccccc12 (stereo unspecified)	none (no result: TMEM16A inh)
Cc1ccc(SCc2c(C#N)c3ccccc3n2C)cc1	TMEM16A inh 25
Cc1ccc(O)c(NC2=C(Cl)C(=O)N(Cc3ccccc3)C2=O)c1	MC4R barr agon 8.7 (no result: TMEM16A inh, MIN6 prolif)
CC(C)(C)OC(=O)NCCCCCc1nnc(SCc2cccc(F)c2)o1	TMEM16A inh 25
C[C@@H]1CN([C@@H](C)CO)C(=O)c2cc(NC(=O)Nc3ccccc3)ccc2O[C@@H](C)CCCCO[C@H]1CN(C)C(=O)Nc1ccc(C(F)(F)F)cc1	none (no result: ANO1 activ, TMEM16A inh, MIN6 prolif)
COc1ccc(/C=C\C(=O)O[C@@H]2C(O)C(O[C@@H]3OC(C)[C@H](O[C@@H]4OCC(O[C@H]5O[C@H](CO)[C@@H](O)C(O)C5O)C(O)C4O)C(O)C3O)[C@H](OC(=O)[C@]34CCC(C)(C)C[C@@H]3C3=CCC5[C@@]6(C)CC(O)C(O[C@@H]7OC(CO)C(O)[C@H](O)[C@H]7O)[C@@](C)(C(=O)O)C6CC[C@@]5(C)[C@]3(CO)CC4)O[C@H]2C)cc1 (stereo partly specified)	ANO1 activ -32.1, MC4R antag cAMP 66.4, m5-HT2A agonist 15.9 (no result: TMEM16A inh)
Cc1ccc2sc(NNC(=O)c3cc(=O)c4ccccc4o3)nc2c1C	TMEM16A inh 100
Cn1ccsc1=NC(=O)c1ccc(OC(F)(F)F)cc1	none
COC(=O)c1ccc(COC(=O)c2[nH]c(C)c(C(C)=O)c2C)o1	TMEM16A inh 100
CCNC(=O)C[C@@H]1C=C[C@@H](NS(=O)(=O)c2ccc(F)cc2)[C@@H](CO)O1	none (no result: ANO1 activ, TMEM16A inh, MC4R antag cAMP, MIN6 prolif, MC4R barr agon)
N=c1c[n+](N2CCOCC2)[n-]o1	MC4R antag cAMP 31
Cc1ccc(CCNC(=O)c2cc(S(=O)(=O)N3CCCC3)cn2C)cc1	none
C=CCNC(=O)COC(=O)c1ccc(Cl)c(S(N)(=O)=O)c1	ANO1 activ -29.5
CN1CCc2nc3sc(C(=O)C45CC6CC(CC(C6)C4)C5)c(N)c3cc2C1	MC4R barr agon 12
Nc1nn(-c2ccccc2)c(N)c1N=Nc1ccccc1	none
CCN1CCN(c2nc(N(C)c3ccccc3)nc(N)c2[N+](=O)[O-])CC1	none
CCC(C)[C@H]1CNCCN1CCc1cccc2ccccc12 (stereo partly specified)	TMEM16A inh 100
NNC(=O)c1cccn(Cc2ccc(Cl)cc2Cl)c1=O	ANO1 activ -7.2
CC1CCN(c2c(NCC3CCC(C(=O)NCCc4ccccc4)CC3)c(=O)c2=O)CC1 (stereo unspecified)	none
Cc1cccc(-c2nc(CN3CCCC(C(=O)NC4CCCCC4)C3)c(C)o2)c1 (stereo unspecified)	TMEM16A inh 25
CC(=O)c1ccc(N2CCN(C(=O)c3cc4c(s3)CCCC4)CC2)cc1	ANO1 activ -37
CCOC(=O)/C(C#N)=C/c1c(OCC)n(CC)c2ccccc12	TMEM16A inh 100
Cc1cc(OCc2cc(C(=O)N3CCC(Oc4cccnc4)CC3)no2)cc(C)c1Cl	TMEM16A inh 100
CCN(CC)C(=O)C1=C(C)N(CCC2=CCCCC2)C(=O)C(CC(=O)NCCCN(C)C)C1 (stereo unspecified)	none (no result: ANO1 activ, TMEM16A inh, MIN6 prolif)
O=C(Cc1ccc(Cl)cc1Cl)Nc1ccncc1Cl	TMEM16A inh 25
Cc1ccc(S(=O)(=O)N2[C@@H](c3ccc(Cl)cc3)C(C(=O)O)=CC[C@H]2c2cccc(Cl)c2)cc1	TMEM16A inh 100
Cc1ccc(N2C(=O)CS/C2=C(\C(Cl)=C(Cl)Cl)[N+](=O)[O-])cc1	none
Cc1cc(C)cc(C(=O)NCC(=O)OCC(=O)Nc2ccc(C)cc2Br)c1	ANO1 activ -4.6
NC(c1csc(NC(=O)Nc2ccc(OC(F)(F)F)cc2)n1)C1CCCCC1 (stereo unspecified)	none (no result: ANO1 activ, TMEM16A inh, MIN6 prolif)
O=C(Nc1cccc(-c2nc3cccnc3s2)c1)c1ccc(Cl)nc1	MC4R barr agon 8.6
Cc1ccc(S(=O)(=O)c2c(N)n(Cc3ccco3)c3nc4ccccc4nc23)cc1C	TMEM16A inh 25
N#CC1=C(N)SC(N)=C(C#N)C1c1ccnc2ccccc12	ANO1 activ -28
CC(Sc1ccc(S(=O)(=O)N2CCCCC2)cn1)C(N)=O (stereo unspecified)	none (no result: ANO1 activ, TMEM16A inh, MIN6 prolif)
Cc1ccc(S(=O)(=O)N2[C@@H](c3ccccc3)C(C(=O)O)=CC[C@H]2c2ccc(Cl)cc2)cc1	none
COc1cc2nc(Cl)nc(N3CCOCC3)c2cc1OC	none
N#Cc1ccc(C(=O)N2CCCCC2c2cc(C(=O)Nc3ccc4c(c3)OCO4)no2)cc1 (stereo unspecified)	none (no result: ANO1 activ, TMEM16A inh, MIN6 prolif)
O=C(CSC1=Nc2ccccc2C2CC=NN12)Nc1ccc2c(c1)OCO2 (stereo unspecified)	none (no result: TMEM16A inh, MIN6 prolif)
COc1ccc(CC2(CO)CCN(C/C=C/c3ccccc3OC)CC2)cc1	none
Cc1ccc(NC(=O)c2ccccc2OCC(=O)c2ccccc2)cc1	MC4R barr agon 8.6
